High-throughput results deposited in PubChem BioAssay by several laboratories.
A selection: hits, their analogues and other compounds. The true share with any hit is near 3%.
INS promoter inh: TRM-6 insulin promoter activity inhibition; TRM-6 cells (human fetal islet line), insulin promoter-eGFP reporter, imaging; reporter expression induced with tamoxifen; inhibition, % at 2 µM; 130,000 tested, 0.9% active;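 active = inhibition above the mean plus 3 SD, with well images judged a real hit on visual review, cut at about 60% in these data, passing the limit was not always enough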
Yeast lifespan up: extends the lifespan of yeast; S. cerevisiae growth with nicotinamide, OD615; deaD strain in restrictive glucose medium; inhibition of the nicotinamide effect, % at 10 µM; 130,000 tested, 0.68% active; AID 775;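 active = inhibition above a set limit, placed 3 SD over the median of all compounds, cut at about 26% in these data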;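 also: 0% = nicotinamide-treated wells and 100% = cells grown without nicotinamide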
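Test system: DeaD-strain S. cerevisiae / Buffer or medium: restrictive glucose medium / Also added: nicotinamide 1.5 mM / Doses: one concentration, 10 µM, DMSO 0.25% / Schedule: 48 h at 30 °C / Signal: OD615 measurement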
BB579 growth dn: yeast BB579 growth reduction in restrictive medium; AID 804; 140,000 tested, 0.51% active; S. cerevisiae BB579 growth, OD615, 48 h; inhibition, % at 10 µM;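 active = inhibition above a set limit, 3 SD over the mean compound inhibition, cut at about 44% in these data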
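System: DeaD yeast strain BB579; buffer or medium: CSMM-D dextrose restrictive medium; technique: OD at 615 nm; schedule: 4 h cell preincubation, 48 h compound exposure, 30 °C humidified; doses: single 10 µM dose; controls: amphotericin B 10 µg/mL, positive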
Insulin prom up: MIN6 insulin promoter up-regulation | z-score at 5 µM | MIN6 insulin promoter-GFP reporter, high-content imaging; stronger effect = higher value | 190,000 tested, 0.3% active;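 active = z-score above 3 at 5 µM with at least 500 cells counted in the well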
RAM network inh: yeast RAM network inhibition; inhibition, % at 50 µM; 190,000 tested, 1.8% active; AID 868; S. cerevisiae dse1pr::URA3 reporter, 5-FOA growth OD615, 2 d; analog-sensitive cbk1-as2 kinase mutant strain;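 active = inhibition above a set limit, 3 SD over mean compound inhibition, cut at about 8.4% in these data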;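 also: 0% = DMSO-only wells with no growth and 100% = 10 µM 1-NA-PP1 full growth; inhibition rescues growth on 5-FOA so higher OD means more RAM inhibition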
Active calls of the source: *; ? = inconclusive; nt = no result given.

SMILES	INS promoter inh	Yeast lifespan up	BB579 growth dn	Insulin prom up	RAM network inh
CCCSc1ccc(C(=O)Nc2ccc(Cl)cc2)cn1	nt	nt	nt	-0.38	2.3
COc1ccc(/C=C2\CN(Cc3ccccc3)C/C(=C\c3ccc(OC)cc3)C2=O)cc1	0.0	0.2	-17.8	0.04	10.6*
COC(=O)c1ccc(/C=N/NC(=O)CC(=O)NCc2cccnc2)cc1	nt	nt	nt	-0.36	-0.1
O=C1c2ccccc2NC(c2cnc3ccccc3n2)N1O (stereo not given)	-100.0	57.3*	-42.6	-0.47	-0.7
COc1cc(/C=N/NC(=O)CSc2n[nH]c(=O)[nH]c2=O)cc(OC)c1O	41.7	nt	nt	-0.2	0.4
COc1ccc(CCN(Cc2nc(-c3ccccc3)no2)Cc2nc(-c3ccccc3)no2)cc1OC	0.0	7.7	-45.4	-0.66	9.0*
c1ccc(-c2nnc(SCc3nnc(-c4cccs4)o3)o2)cc1	-26.0	-15.6	-66.7	1.3	0.1
Cc1ccc(-n2cc(C(=O)c3ccc4ccccc4c3O)cn2)cc1	10.7	8.6	-56.6	nt	8.5*
Cc1ccc(SCc2c(C#N)c3ccccc3n2C)cc1	-20.9	nt	-42.8	-0.52	8.7*
O=C(COC(=O)Cc1ccc(Cl)cc1)Nc1ccccc1-c1ccccc1	nt	-4.0	-18.5	0.41	7.7
CC1CCN(S(=O)(=O)c2ccc(NC(=O)CN3CCOCC3)cc2)CC1	-90.6	-8.2	-4.7	0.25	1.1
O=C(COC(=O)c1cc(=O)[nH]c2ccccc12)Nc1nc(-c2ccccc2)cs1	-11.8	nt	nt	0.79	4.0
O=C1c2ccc(Oc3cccc([N+](=O)[O-])c3)cc2C(=O)N1c1ccccn1	nt	nt	nt	0.46	1.0
O=C(c1ccc2c(c1)OCO2)N1CCC2(CC1)Oc1ccc(F)cc1C(=O)C21CC(c2ccccc2)=NO1 (stereo not given)	nt	nt	nt	-1.49	nt
O=C(CSc1c(Cl)cccc1Cl)N1CCC(c2nc3ccccc3s2)CC1	-38.2	-2.3	-59.4	-0.15	9.4*
CCOC(=O)C(=O)Nc1nnc(SCc2ccc(F)cc2)s1	-12.5	35.4*	-2.3	0.35	-0.1
CC(=O)c1ccc(-c2ccc(C(=O)N3CCCc4ccccc43)o2)cc1	-18.2	nt	nt	0.44	9.4*
CCC(=O)N(Cc1ccco1)c1nc(-c2ccc(OC)cc2)cs1	25.7	nt	-48.2	nt	10.0*
Cc1cc(NC(=O)CSc2nnc3c(C)cc4c(C)ccc(C)c4n23)no1	57.7	-5.8	-43.2	0.14	1.9
Cc1nn2c(-c3ccco3)nnc2c2ccccc12	50.0	-11.6	88.2*	-0.21	2.8
Cc1c(NC2=C(Cl)C(=O)N(c3ccccc3Cl)C2=O)c(=O)n(-c2ccccc2)n1C	-81.2	-0.4	-47.6	0.31	3.6
COc1ccc(-c2cc(C(F)(F)F)nc(SCCC(=O)N3CCCC3)n2)cc1	?	nt	-30.3	nt	8.8*
O=C(O)CCCC(=O)Nc1cccc(C(=O)Nc2ccccc2C(=O)O)c1	nt	nt	nt	1.29	0.0
CCOc1ccc(C(=O)NC(=S)Nc2cccc(NC(=O)c3ccco3)c2)cc1[N+](=O)[O-]	nt	7.5	-21.9	0.43	8.8*
O=C(O)C1=C[C@@H](c2ccc(Br)cc2)C[C@@H](OCc2ccc(CO)cc2)O1	nt	nt	nt	-0.97	0.9
SMILES	INS promoter inh	Yeast lifespan up	BB579 growth dn	Insulin prom up	RAM network inh
COCCn1c(=NC(=O)c2cc(-c3cccs3)nc3ccccc23)sc2cc(S(N)(=O)=O)ccc21	-32.0	0.7	-8.6	-2.12	5.3
COc1ccc2cc(C(=O)C3CCCN(C(=O)Cc4c(C)noc4C)C3)ccc2c1 (stereo not given)	nt	nt	nt	-0.72	0.0
O=C(CSc1ccc([N+](=O)[O-])cc1)Nc1cccc(S(=O)(=O)Nc2ccccc2F)c1	-17.6	nt	nt	0.07	9.2*
Cc1ccc(CNC(=O)c2ccc(-n3cccc3)cc2)cc1	100.0*	nt	nt	0.1	2.7
CCOC(=O)c1ccc(-c2ccc(C3Nc4ccccc4C(=O)N3O)o2)cc1 (stereo not given)	nt	2.3	25.6	-0.52	-0.5
COCCCn1c(SCCc2ccccc2)nc2cc(OC)c(OC)cc2c1=N	0.0	nt	nt	-0.12	-1.0
CCOc1cc(N2CCOCC2)c(OCC)cc1NC(=O)CSc1ncn[nH]1	nt	nt	nt	0.14	-0.2
CC(C)(C)C1CCC2(CC1)NC(=S)N(c1ccccc1)N2 (stereo not given)	-287.5	nt	-14.3	-0.56	2.6
CC(CCc1ccccc1)NC(=O)c1nnc(Cc2ccc(Cl)cc2)o1 (stereo not given)	nt	-9.2	12.5	-0.46	8.7*
O=C(CCCOc1ccccc1)NC1CCCc2ccccc21 (stereo not given)	-16.7	2.8	-20.3	0.38	1.4
COC(=O)CN1C(=O)N/C(=C/c2ccccc2OC)C1=O	16.7	nt	nt	1.52	1.2
Nc1nc(SCC(=O)N2CCCC2)[nH]c(=O)c1NC(=O)c1cccs1	nt	nt	nt	0.33	nt
COc1ccc(-n2cc(-c3ccc(Br)cc3)[nH]c2=S)cc1	nt	nt	nt	nt	9.6*
Cc1ccc(OCCOc2ccc(Br)cc2)c([N+](=O)[O-])n1	46.1	-3.0	-20.3	0.19	5.7
CC1CCCCC1NC(=O)c1ccc(S(=O)(=O)NCC2CCCO2)cc1 (stereo not given)	16.7	nt	nt	nt	0.0
CCCCc1nnc(NC(=O)C(=O)OCC)s1	nt	nt	nt	0.44	-0.6
CCCCOc1ccc(C2(C(=O)O)CCCC2)cc1	35.7	8.5	-11.5	-0.2	3.5
CCc1nnc(NC(=O)CSc2nnc(COc3ccc(C)cc3)n2-c2ccccc2)s1	nt	-6.5	-41.5	0.45	8.7*
COc1cc(OC)cc(C(=O)N[C@H](C(=O)OCC(=O)Nc2ccc(F)c(F)c2)C(C)C)c1	-6.7	0.0	-9.9	-0.14	8.6*
CCNC(=O)NC(=O)C(C)On1nnc2ccc(S(=O)(=O)N(CC)CC)cc21 (stereo not given)	-42.4	28.1*	-37.5	-0.15	5.5
N/C(=N\OC(=O)C1CCCCC1)c1cccc([N+](=O)[O-])c1	23.3	-12.1	3.7	3.01*	-0.1
CC1CC(C)CN(C(=O)Cn2c(=O)n(CCCCC(=O)NCc3ccco3)c(=O)c3ccccc32)C1 (stereo not given)	nt	-2.0	-33.3	0.23	10.8*
CC(C)C(C)(C#N)NC(=O)CSc1nnc(C(F)(F)F)n1C (stereo not given)	-10.8	4.3	-27.5	3.02*	1.2
CCOC(=O)c1cc(CC)sc1NC(=O)c1cc(OCC)c(OCC)c(OCC)c1	0.0	-1.4	-25.4	-0.66	10.3*
CCOC(=O)Cn1nnnc1C(CC)N(Cc1cccs1)Cc1cc2ccc(OC)cc2[nH]c1=O (stereo not given)	-15.4	0.3	-35.4	-0.13	9.6*
SMILES	INS promoter inh	Yeast lifespan up	BB579 growth dn	Insulin prom up	RAM network inh
COc1ccccc1OCCCn1cc(C#N)c2ccccc21	-114.3	-27.6	-35.2	1.63	5.4
CCN1C(=O)/C(=C\C=C\c2ccccc2[N+](=O)[O-])SC1=S	22.2	nt	nt	0.38	8.6*
O=C(NC1(C(F)(F)F)NC(=O)N(c2ccc(F)c(Cl)c2)C1=O)c1ccncc1 (stereo not given)	26.7	-26.1	7.8	4.5*	0.7
COc1ccccc1N1CCN(C(=O)c2ccc(CSc3ccccc3)cc2)CC1	-1.6	7.2	-30.1	-0.06	9.8*
CCOc1ccc2nc(NCCCNS(=O)(=O)c3ccccc3)c(C#N)cc2c1	5.6	-9.4	-22.6	0.25	9.7*
COC(=O)c1c(NC(=O)CC2Nc3cc(C)c(C)cc3NC2=O)sc(C)c1C (stereo not given)	nt	-1.1	-15.0	6.44*	0.0
CCOc1ccc(/C=N/OCC(=O)Nc2cc(C)on2)cc1	27.3	-2.0	-30.1	-0.26	2.2
NC(=O)NCc1ccc(Cl)cc1	-12.1	58.6*	0.6	-0.89	0.3
CCCCC(=O)NC(=S)Nc1cccc(Cl)c1N1CCCCC1	nt	29.4*	-46.8	0.12	5.9
